Data set [1] relates to T1, Lysine-specific demethylase 4A (Homo sapiens), O75164 [H188A,E190A].
T1 sequence (whole entry): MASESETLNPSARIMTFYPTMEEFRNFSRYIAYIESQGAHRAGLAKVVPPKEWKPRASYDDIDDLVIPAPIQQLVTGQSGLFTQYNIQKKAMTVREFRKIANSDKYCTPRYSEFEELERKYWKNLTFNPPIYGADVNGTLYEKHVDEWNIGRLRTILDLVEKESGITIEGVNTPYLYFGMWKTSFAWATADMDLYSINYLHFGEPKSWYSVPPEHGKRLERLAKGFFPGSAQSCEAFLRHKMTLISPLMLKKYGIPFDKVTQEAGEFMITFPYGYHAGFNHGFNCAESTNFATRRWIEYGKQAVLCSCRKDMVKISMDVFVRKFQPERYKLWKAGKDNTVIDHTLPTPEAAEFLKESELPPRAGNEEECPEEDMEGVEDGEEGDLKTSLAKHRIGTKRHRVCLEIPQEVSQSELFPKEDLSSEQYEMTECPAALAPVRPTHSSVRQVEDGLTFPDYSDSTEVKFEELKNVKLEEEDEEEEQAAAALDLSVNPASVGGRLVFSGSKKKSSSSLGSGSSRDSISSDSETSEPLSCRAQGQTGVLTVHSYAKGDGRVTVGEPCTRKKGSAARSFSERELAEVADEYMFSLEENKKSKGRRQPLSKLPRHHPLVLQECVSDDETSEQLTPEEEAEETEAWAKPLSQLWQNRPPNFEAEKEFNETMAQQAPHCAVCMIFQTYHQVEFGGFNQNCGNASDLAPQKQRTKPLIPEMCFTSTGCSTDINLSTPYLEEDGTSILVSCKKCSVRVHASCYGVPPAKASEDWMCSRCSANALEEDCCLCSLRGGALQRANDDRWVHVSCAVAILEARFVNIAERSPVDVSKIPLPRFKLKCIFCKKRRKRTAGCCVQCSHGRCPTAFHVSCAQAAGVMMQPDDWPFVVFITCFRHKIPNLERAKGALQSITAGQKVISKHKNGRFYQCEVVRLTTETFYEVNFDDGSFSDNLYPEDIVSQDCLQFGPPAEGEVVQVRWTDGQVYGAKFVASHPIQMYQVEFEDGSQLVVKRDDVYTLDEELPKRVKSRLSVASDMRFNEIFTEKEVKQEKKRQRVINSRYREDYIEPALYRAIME
The data set is described as follows: Inhibition of FLAG tagged full length catalytically inactive human KDM4A H188A/E190A mutant transfected in HeLa cells assessed as change in H3K9Me3 level measured after 24 hrs by cell analyser based immunofluorescence assay. Put shortly:
(§1)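 HeLa cells grown in DMEM with 10% FBS, 37°C, 5% CO₂, seeded 6000 cells/well overnight. Compounds serially diluted 1:3 to 1:5 in medium with 20% FBS, DMSO held constant, then added for 24 h. Histone mark read by immunofluorescence imaging, 10 fields per well at 20X.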

A short description of data set [2]: Drug metabolism in human LNCAP cells assessed as metabolite formation at 10 uM measured upto 120 hrs by UPHLC analysis. Type of data set: ADME, cell-based. Put shortly: (§2)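 They were then given 10 μM compound or 0.1% DMSO vehicle. Media and trypsinised cell pellets were collected at 1, 6, 24, 48, 72 and 120 h, frozen at -80 °C, and analysed by UHPLC–Orbitrap MS using full MS/dd-MS² and full MS/AIF.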

A short description of data set [3]: Drug uptake in human LNCAP cells at 10 uM measured upto 120 hrs by UPHLC analysis. Type of data set: ADME, cell-based. As to conditions: TDE = time-dependent effect. The method in brief:
as §2

The test system of data set [4] is Lysine-specific demethylase 5B (Homo sapiens), Q9UGL1 [H499A,E501A]. The data set is described as follows: Inhibition of full length human catalytically inactive KDM5B H499A/E501A mutant transfected in HeLa cells assessed as change in H3K4Me3 level measured after 24 hrs by cell analyser based immunofluorescence assay. The method in brief: as §1
Lysine-specific demethylase 5B (Homo sapiens), Q9UGL1 [H499A,E501A], sequence (Q9UGL1 whole entry H499A/E501A): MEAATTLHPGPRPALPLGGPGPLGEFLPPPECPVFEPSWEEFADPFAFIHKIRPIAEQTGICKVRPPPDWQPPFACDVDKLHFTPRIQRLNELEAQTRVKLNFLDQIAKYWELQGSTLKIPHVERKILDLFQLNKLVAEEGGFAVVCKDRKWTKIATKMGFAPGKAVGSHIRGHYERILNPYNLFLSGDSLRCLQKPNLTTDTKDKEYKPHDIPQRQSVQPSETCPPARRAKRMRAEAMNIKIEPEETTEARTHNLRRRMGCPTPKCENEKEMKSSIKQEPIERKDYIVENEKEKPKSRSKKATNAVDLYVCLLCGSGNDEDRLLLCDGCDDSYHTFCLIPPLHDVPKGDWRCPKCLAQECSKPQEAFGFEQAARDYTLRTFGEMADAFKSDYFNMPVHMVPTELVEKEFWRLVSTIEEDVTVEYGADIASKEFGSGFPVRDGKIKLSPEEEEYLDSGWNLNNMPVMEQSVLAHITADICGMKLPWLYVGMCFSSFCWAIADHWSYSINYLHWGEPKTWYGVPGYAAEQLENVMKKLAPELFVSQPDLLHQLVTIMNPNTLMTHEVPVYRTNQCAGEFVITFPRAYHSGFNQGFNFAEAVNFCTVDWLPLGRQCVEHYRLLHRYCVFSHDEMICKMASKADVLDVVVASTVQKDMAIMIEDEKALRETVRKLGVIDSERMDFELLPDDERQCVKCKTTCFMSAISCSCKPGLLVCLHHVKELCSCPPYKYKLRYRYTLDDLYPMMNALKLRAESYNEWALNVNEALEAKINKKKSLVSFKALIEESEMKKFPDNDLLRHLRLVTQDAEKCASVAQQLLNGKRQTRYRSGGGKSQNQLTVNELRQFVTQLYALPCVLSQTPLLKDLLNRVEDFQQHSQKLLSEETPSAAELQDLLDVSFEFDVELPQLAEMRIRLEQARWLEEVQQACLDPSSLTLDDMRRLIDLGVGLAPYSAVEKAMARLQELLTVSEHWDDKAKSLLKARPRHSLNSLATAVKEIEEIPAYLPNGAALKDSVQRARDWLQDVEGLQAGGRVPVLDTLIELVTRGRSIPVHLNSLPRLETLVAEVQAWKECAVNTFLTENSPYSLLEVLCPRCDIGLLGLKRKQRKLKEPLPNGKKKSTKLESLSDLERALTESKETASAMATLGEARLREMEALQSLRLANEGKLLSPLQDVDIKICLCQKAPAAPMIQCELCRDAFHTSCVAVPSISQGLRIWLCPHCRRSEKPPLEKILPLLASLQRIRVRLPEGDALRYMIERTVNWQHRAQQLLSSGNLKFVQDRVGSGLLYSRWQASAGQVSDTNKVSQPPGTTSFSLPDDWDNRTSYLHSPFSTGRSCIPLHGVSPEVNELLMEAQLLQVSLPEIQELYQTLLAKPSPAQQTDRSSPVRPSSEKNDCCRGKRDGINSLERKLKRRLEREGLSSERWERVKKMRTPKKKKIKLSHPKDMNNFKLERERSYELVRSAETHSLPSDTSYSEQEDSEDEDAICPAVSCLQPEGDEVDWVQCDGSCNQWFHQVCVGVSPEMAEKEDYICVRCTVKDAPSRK
The target of data set [5] is Lysine-specific demethylase 5B (Homo sapiens) (UniProt Q9UGL1). The data set is described as follows: Inhibition of full length human wild type KDM5B transfected in HeLa cells assessed as increase in H3K4Me3 level measured after 24 hrs by cell analyser based immunofluorescence assay.
Lysine-specific demethylase 5B (Homo sapiens), sequence (Q9UGL1 whole entry): as the sequence (Q9UGL1 whole entry H499A/E501A) above, with A499H, A501E counted along it
In data set [6] the target is T2, Lysine-specific demethylase 4A (Homo sapiens) (UniProt O75164).
T2 sequence (whole entry): T1 sequence (whole entry) with A188H, A190E
The data set is described as follows: Inhibition of FLAG tagged full length wild type human KDM4A transfected in HeLa cells assessed as increase in H3K9Me3 level measured after 24 hrs by cell analyser based immunofluorescence assay.

Changes are numbered by the printed parent chain. Active and inactive are the calls of the source. No cut-off for these calls is given here.

As for `O=c1[nH]cnc2c(-n3cc(CCN4CCC5(CCc6ccccc65)CC4)cn3)nccc12`, the inhibition result in data set [1] and in data set [4] was “inactive” throughout. In addition, in data set [2], the Drug metabolism entry is reported as “Metabolite_Notdetected”. Further, in data set [3], the Drug uptake result was “Tde”.
Regarding `O=c1[nH]cnc2c(-n3cc(CCN4CCC5(CCc6ccccc65)CC4)cn3)cccc12`, the inhibition entry in data set [1], in data set [5], in data set [6] and in data set [4] was “inactive” in each case. For the same compound, the Drug metabolism result in data set [2] is reported as “Metabolite_Notdetected”. Also, the Drug uptake result in data set [3] is reported as “Tde”.

The record behind these values is ChEMBL document CHEMBL4350996, “C8-substituted pyrido[3,4-d]pyrimidin-4(3H)-ones: Studies towards the identification of potent, cell penetrant Jumonji C domain containing histone lysine demethylase 4 subfamily (KDM4) inhibitors, compound profiling in cell-based target engagement assays” (Eur J Med Chem, 2019).
